Values after ≈ are worked out from the molar mass of the structure shown. Active and inactive are the calls of the source. The calls are words filed in the database; no cut-off is given here.
How the values were obtained:
Rhodococcus sp. = assay: Activity at Rhodococcus sp. FAAL expressed in Escherichia coli assessed as palmitoyl-CoA formation at 1 mM by TLC method
Summary of the method: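 Recombinant Rhodococcus ro_4064 protein expressed in E. coli, assayed cell-free with palmitic acid as substrate, with or without 1 mM CoASH. Products separated by TLC and detected by autoradiography.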

[1] = (§1) Inhibition of Mycobacterium tuberculosis H37Rv FACL28
Summary of the method: (§2)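 Purified enzyme pre-incubated with increasing LAMS concentrations, then activity measured by radio-TLC acyl-adenylation assay. Dose-response data fitted to the Morrison tight-binding equation using enzyme concentration to obtain apparent Ki.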

[2] = (§3) Inhibition of Mycobacterium tuberculosis H37Rv FAAL19; summary of the method: as §2
[3] = tested on: Mycobacterium tuberculosis H37Rv; assay: Activity at Mycobacterium tuberculosis H37Rv FACL19 assessed as acy-CoA formation by radio-TLC assay
[4] = tested on: Mycobacterium tuberculosis H37Rv; assay: Activity at Mycobacterium tuberculosis H37Rv FAAL28 assessed as conversion of lauroyl-AMP to lauryl-CoA by radio-TLC assay
[5] = tested on: Mycobacterium tuberculosis; assay: Antimicrobial activity against Mycobacterium tuberculosis H37Rv assessed decrease in SL-1 biosynthesis by [14C]propionate incorporation assay; type: functional, organism-based
Summary of the method: (§4)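 Mid-log H37Rv cultures (10 ml) given 5 μCi ^14C-propionate (methylated lipids) or ^14C-acetate (fatty/mycolic acids) plus various LAMS concentrations. Incubated 16 h at 37°C. Mycolic acids and total extractable lipids then analysed.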

[6] = tested on: Mycobacterium tuberculosis; assay: Antimicrobial activity against Mycobacterium tuberculosis H37Rv assessed decrease in PDIM biosynthesis by [14C]propionate incorporation assay; type: functional, organism-based; summary of the method: as §4
[7] = tested on: Mycobacterium tuberculosis H37Rv; assay: Stabilization of Mycobacterium tuberculosis H37Rv FACL19 assessed as protection against proteolysis
Summary of the method: (§5)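 Limited tryptic proteolysis of purified protein in the presence of increasing LAMS concentrations. Protection from fragmentation taken as a sign of binding-induced conformational change.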

[8] = tested on: Mycobacterium tuberculosis; assay: Antimicrobial activity against Mycobacterium tuberculosis H37Rv assessed as degeneration of lipid layer in cell wall by transmission electron microscopy; type: functional, organism-based
[9] = tested on: Mycobacterium tuberculosis H37Rv; assay: as §1; details: TDE = time-dependent effect; summary of the method: as §2
[10] = tested on: Mycobacterium tuberculosis H37Rv; assay: Binding affinity to Mycobacterium tuberculosis H37Rv FACL28 assessed as noncovalent protein-ligand interaction by mass spectroscopy
Summary of the method: (§6)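 Purified enzyme–inhibitor (EI*) complex extracted with ethyl acetate. Released acyl-AMS detected by mass spectrometry to test for non-covalent versus covalent binding.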

[11] = tested on: Mycobacterium tuberculosis; assay: Antimicrobial activity against Mycobacterium tuberculosis H37Rv assessed as concentration required for 100-fold reduction in bacterial CFU; type: functional
Summary of the method: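 H37Rv culture serially diluted and plated on Middlebrook 7H10 agar with OADC containing various concentrations of the acyl-AMS analogue. Colonies counted after two weeks at 37°C. MIC is the concentration giving a 10^2-fold CFU reduction.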

[12] = tested on: Mycobacterium tuberculosis H37Rv; assay: as §3; details: TDE = time-dependent effect; summary of the method: as §2
[13] = tested on: Mycobacterium tuberculosis; assay: Antimicrobial activity against Mycobacterium tuberculosis H37Rv assessed decrease in mycolic acid biosynthesis by [14C]-acetate incorporation assay; type: functional, organism-based; summary of the method: as §4
[14] = tested on: Mycobacterium tuberculosis; assay: Antimicrobial activity against Mycobacterium tuberculosis H37Rv assessed as occurrence of irregular cell shape by transmission electron microscopy; type: functional, organism-based
[15] = tested on: Mycobacterium tuberculosis; assay: Antimicrobial activity against Mycobacterium tuberculosis H37Rv assessed as degeneration of peptidoglycan layer in cell wall by transmission electron microscopy; type: functional, organism-based
[16] = tested on: Mycobacterium tuberculosis; assay: Antimicrobial activity against Mycobacterium tuberculosis H37Rv assessed decrease in fatty acid biosynthesis by [14C]-acetate incorporation assay; type: functional, organism-based; summary of the method: as §4
[17] = tested on: Mycobacterium tuberculosis; assay: Antimicrobial activity against Mycobacterium tuberculosis H37Rv assessed as reduction in appearance of dense granular cytoplasm by transmission electron microscopy; type: functional, organism-based
[18] = tested on: Mycobacterium tuberculosis H37Rv; assay: Binding affinity to Mycobacterium tuberculosis H37Rv FAAL19 assessed as noncovalent protein-ligand interaction by mass spectroscopy; summary of the method: as §6
[19] = tested on: Mycobacterium tuberculosis; assay: Antimicrobial activity against Mycobacterium tuberculosis MC2 assessed as concentration required for 100-fold reduction in bacterial CFU; type: functional
Summary of the method: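 Susceptibility followed by CFU counts on plates containing various inhibitor concentrations. MIC99 is taken as the concentration causing a 10^2 reduction in colony forming units.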

[20] = tested on: Mycobacterium tuberculosis H37Rv; assay: Stabilization of Mycobacterium tuberculosis H37Rv FAAL28 assessed as protection against proteolysis; summary of the method: as §5

## CC(C)(COP(=O)(O)OP(=O)(O)OC[C@H]1O[C@@H](n2cnc3c(N)ncnc32)[C@H](O)[C@@H]1OP(=O)(O)O)[C@@H](O)C(=O)NCCC(=O)NCCS [COENZYME_A]
Rhodococcus sp.
  Activity: inactive
[1]
  IC50: 1.2 µM
[2]
  IC50: 1.25 µM
[2]; read-out: Ki(app)
  Ki: 4.9 µM
[3]
  Activity: Active
[4]
  Activity: inactive

## CCCCCCCCCCCC(=O)NS(=O)(=O)OC[C@H]1O[C@@H](n2cnc3c(N)ncnc32)[C@H](O)[C@@H]1O
[5]
  Activity: Active
[6]
  Activity: Active
[7]
  Activity: Dose-dependent effect
[8]
  Activity: Active
[9]
  inhibition: tde
[10]
  Km: 24 µM
[11]
  MIC99: 100 µM (≈ 52.9 µg/mL)
[12]
  inhibition: tde
[13]
  Activity: Dose-dependent effect
[14]
  Activity: Active
[15]
  Activity: Active
[16]
  Activity: inactive
[17]
  Activity: Active
[18]
  Activity: Active
[19]
  MIC99: 215 µM (≈ 114 µg/mL)
[20]
  Activity: Dose-dependent effect

Reference: ChEMBL document CHEMBL1212711, “Mechanistic and functional insights into fatty acid activation in Mycobacterium tuberculosis” (Nat Chem Biol, 2009)
